According to ChEMBL document CHEMBL1287747, “Highly active antimycobacterial derivatives of benzoxazine” (2010):
≈ marks a conversion by molar mass, not a printed value.

Experiments:
Assay type in all cases: functional
[1] = system: Mycobacterium tuberculosis; experiment: Antimycobacterial activity against Mycobacterium tuberculosis CNCTC My 331/88 after 21 days by microdilution method; conditions: CNCTC My 331/88, 504 h
Summary of the method: (§1)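 Strains from the Czech National Collection of Type Cultures, tested by dilution micromethod in Šula semisynthetic medium. Incubated at 37 °C and read at 14 and 21 days. MIC is the lowest concentration inhibiting growth.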

[2] = system: Mycobacterium avium; experiment: Antimycobacterial activity against Mycobacterium avium CNCTC My 330/88 after 21 days by microdilution method; conditions: CNCTC My 330/88, 504 h; summary of the method: as §1
[3] = system: Mycobacterium kansasii; experiment: Antimycobacterial activity against Mycobacterium kansasii 6509/96 after 21 days by microdilution method; conditions: 6509/96, 504 h
Summary of the method: (§2)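 Clinical isolate that, unlike the standard strain, is not isoniazid-resistant. Tested by dilution micromethod in Šula semisynthetic medium, with compounds added in DMSO at final 1000 down to 0.25 µmol/L in twofold steps. Löwenstein-Jensen plate used as inoculum sterility and growth control. Incubated at 37 °C and read at 14 and 21 days. MIC is the lowest concentration inhibiting growth.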

[4] = system: Mycobacterium tuberculosis; experiment: Antimycobacterial activity against Mycobacterium tuberculosis CNCTC My 331/88 after 14 days by microdilution method; conditions: CNCTC My 331/88, 336 h; summary of the method: as §1
[5] = system: Mycobacterium kansasii; experiment: Antimycobacterial activity against Mycobacterium kansasii CNCTC My 235/80 after 14 days by microdilution method; conditions: CNCTC My 235/80, 336 h; summary of the method: as §1
[6] = system: Mycobacterium avium; experiment: Antimycobacterial activity against Mycobacterium avium CNCTC My 330/88 after 14 days by microdilution method; conditions: CNCTC My 330/88, 336 h; summary of the method: as §1
[7] = system: Mycobacterium kansasii; experiment: Antimycobacterial activity against Mycobacterium kansasii CNCTC My 235/80 after 21 days by microdilution method; conditions: CNCTC My 235/80, 504 h; summary of the method: as §1
[8] = system: Mycobacterium kansasii; experiment: Antimycobacterial activity against Mycobacterium kansasii 6509/96 after 14 days by microdilution method; conditions: 6509/96, 336 h; summary of the method: as §2

| SMILES | MIC [1] [µM] | MIC [2] [µM] | MIC [3] [µM] | MIC [4] [µM] | MIC [5] [µM] | MIC [6] [µM] | MIC [7] [µM] | MIC [8] [µM] |
| --- | --- | --- | --- | --- | --- | --- | --- | --- |
| CC(C)c1ccc(-n2c(=S)oc3ccc(F)cc3c2=S)cc1 | 0.5 (≈ 0.166 µg/mL) | 1 (≈ 0.331 µg/mL) | 4 (≈ 1.33 µg/mL) | 0.25 (≈ 0.0829 µg/mL) | 4 (≈ 1.33 µg/mL) | 0.5 (≈ 0.166 µg/mL) | 8 (≈ 2.65 µg/mL) | 2 (≈ 0.663 µg/mL) |
| Cc1ccc(-n2c(=O)oc3ccc(Br)cc3c2=O)cc1 | 16 (≈ 5.31 µg/mL) | 31 (≈ 10.3 µg/mL) |  | 16 (≈ 5.31 µg/mL) |  | 31 (≈ 10.3 µg/mL) | 62 (≈ 20.6 µg/mL) |  |
| Cc1ccc(-n2c(=O)oc3ccc(Br)cc3c2=S)cc1 | 1 (≈ 0.348 µg/mL) | 32 (≈ 11.1 µg/mL) | 4 (≈ 1.39 µg/mL) | 0.5 (≈ 0.174 µg/mL) | 2 (≈ 0.696 µg/mL) | 32 (≈ 11.1 µg/mL) | 4 (≈ 1.39 µg/mL) | 2 (≈ 0.696 µg/mL) |
| Cc1ccc(-n2c(=S)oc3ccc(Br)cc3c2=S)cc1 | 1 (≈ 0.364 µg/mL) | 30 (≈ 10.9 µg/mL) | 4 (≈ 1.46 µg/mL) | 0.5 (≈ 0.182 µg/mL) | 4 (≈ 1.46 µg/mL) | 15 (≈ 5.46 µg/mL) | 4 (≈ 1.46 µg/mL) | 4 (≈ 1.46 µg/mL) |
| CCC(C)c1ccc(-n2c(=S)oc3ccc(F)cc3c2=S)cc1 (configuration not stated) | 0.25 (≈ 0.0864 µg/mL) | 1 (≈ 0.345 µg/mL) | 4 (≈ 1.38 µg/mL) | 0.25 (≈ 0.0864 µg/mL) | 2 (≈ 0.691 µg/mL) | 0.5 (≈ 0.173 µg/mL) | 4 (≈ 1.38 µg/mL) | 2 (≈ 0.691 µg/mL) |
| CCc1ccc(-n2c(=O)oc3ccc(Br)cc3c2=O)cc1 | 8 (≈ 2.77 µg/mL) | 32 (≈ 11.1 µg/mL) | 16 (≈ 5.54 µg/mL) | 8 (≈ 2.77 µg/mL) | 8 (≈ 2.77 µg/mL) | 32 (≈ 11.1 µg/mL) | 16 (≈ 5.54 µg/mL) | 16 (≈ 5.54 µg/mL) |
| CCc1ccc(-n2c(=O)oc3ccc(Cl)cc3c2=O)cc1 | 16 (≈ 4.83 µg/mL) | 32 (≈ 9.66 µg/mL) | 16 (≈ 4.83 µg/mL) | 8 (≈ 2.41 µg/mL) | 16 (≈ 4.83 µg/mL) | 16 (≈ 4.83 µg/mL) | 16 (≈ 4.83 µg/mL) | 16 (≈ 4.83 µg/mL) |
| CCc1ccc(-n2c(=O)oc3cc(Cl)ccc3c2=O)cc1 | 8 (≈ 2.41 µg/mL) | 16 (≈ 4.83 µg/mL) | 16 (≈ 4.83 µg/mL) | 8 (≈ 2.41 µg/mL) | 16 (≈ 4.83 µg/mL) | 8 (≈ 2.41 µg/mL) | 16 (≈ 4.83 µg/mL) | 16 (≈ 4.83 µg/mL) |
| CCC(C)c1ccc(-n2c(=S)oc3cc(C)ccc3c2=S)cc1 (configuration not stated) | 0.5 (≈ 0.171 µg/mL) | 0.5 (≈ 0.171 µg/mL) | 1 (≈ 0.342 µg/mL) | 0.25 (≈ 0.0854 µg/mL) | 2 (≈ 0.683 µg/mL) | 0.25 (≈ 0.0854 µg/mL) | 2 (≈ 0.683 µg/mL) | 0.5 (≈ 0.171 µg/mL) |
| CC(C)(C)c1ccc(-n2c(=S)oc3ccc(Cl)cc3c2=S)cc1 | 0.5 (≈ 0.181 µg/mL) | 2 (≈ 0.724 µg/mL) | 8 (≈ 2.9 µg/mL) | 0.25 (≈ 0.0905 µg/mL) | 8 (≈ 2.9 µg/mL) | 1 (≈ 0.362 µg/mL) | 8 (≈ 2.9 µg/mL) | 8 (≈ 2.9 µg/mL) |
| Cc1ccc2c(=S)n(-c3ccc(C(C)(C)C)cc3)c(=S)oc2c1 | 0.5 (≈ 0.171 µg/mL) | 1 (≈ 0.342 µg/mL) | 2 (≈ 0.683 µg/mL) | 0.25 (≈ 0.0854 µg/mL) | 2 (≈ 0.683 µg/mL) | 0.5 (≈ 0.171 µg/mL) | 2 (≈ 0.683 µg/mL) | 1 (≈ 0.342 µg/mL) |
| CC(C)c1ccc(-n2c(=O)oc3ccc(F)cc3c2=O)cc1 | 8 (≈ 2.39 µg/mL) | 16 (≈ 4.79 µg/mL) | 16 (≈ 4.79 µg/mL) | 8 (≈ 2.39 µg/mL) | 8 (≈ 2.39 µg/mL) | 8 (≈ 2.39 µg/mL) | 8 (≈ 2.39 µg/mL) | 8 (≈ 2.39 µg/mL) |
| Cc1ccc2c(=O)n(-c3ccc(C(C)C)cc3)c(=O)oc2c1 |  |  |  |  |  |  |  | 32 (≈ 9.45 µg/mL) |
| CCC(C)c1ccc(-n2c(=O)oc3ccc(F)cc3c2=O)cc1 (configuration not stated) | 8 (≈ 2.51 µg/mL) | 8 (≈ 2.51 µg/mL) | 8 (≈ 2.51 µg/mL) | 8 (≈ 2.51 µg/mL) | 8 (≈ 2.51 µg/mL) | 8 (≈ 2.51 µg/mL) | 8 (≈ 2.51 µg/mL) | 4 (≈ 1.25 µg/mL) |
| CCC(C)c1ccc(-n2c(=O)oc3cc(C)ccc3c2=O)cc1 (configuration not stated) |  |  |  |  |  |  |  | 32 (≈ 9.9 µg/mL) |
| CCCCc1ccc(-n2c(=O)oc3ccc(Cl)cc3c2=O)cc1 | 16 (≈ 5.28 µg/mL) | 16 (≈ 5.28 µg/mL) | 16 (≈ 5.28 µg/mL) | 16 (≈ 5.28 µg/mL) | 8 (≈ 2.64 µg/mL) | 16 (≈ 5.28 µg/mL) | 8 (≈ 2.64 µg/mL) | 8 (≈ 2.64 µg/mL) |
| CC(C)(C)c1ccc(-n2c(=O)oc3ccc(Cl)cc3c2=O)cc1 | 16 (≈ 5.28 µg/mL) | 32 (≈ 10.6 µg/mL) | 8 (≈ 2.64 µg/mL) | 8 (≈ 2.64 µg/mL) | 8 (≈ 2.64 µg/mL) | 16 (≈ 5.28 µg/mL) | 16 (≈ 5.28 µg/mL) | 8 (≈ 2.64 µg/mL) |
| CC(C)(C)c1ccc(-n2c(=O)oc3ccc(F)cc3c2=O)cc1 | 16 (≈ 5.01 µg/mL) | 16 (≈ 5.01 µg/mL) | 16 (≈ 5.01 µg/mL) | 16 (≈ 5.01 µg/mL) | 16 (≈ 5.01 µg/mL) | 16 (≈ 5.01 µg/mL) | 16 (≈ 5.01 µg/mL) | 8 (≈ 2.51 µg/mL) |
